The text below walks through data of ChEMBL document CHEMBL3272208, “(Vinylaryloxy)acetic acids. A new class of diuretic agents. 3. ((2-Nitro-1-alkenyl)aryloxy)acetic acids” (1976).

Assay [1] has as its system Canis familiaris. In words: Diuretic activity in mongrel dog assessed as sodium level in excreted urine at 0.4 mg/kg, po measured for 6 hrs (reference value: 2 mequivalents). The format is functional, Canis lupus familiaris.
Assay [2] deals with Canis familiaris. In words: Diuretic activity in mongrel dog assessed as volume of excreted urine at 1 mg/kg, iv measured between 15 to 45 mins after dosage (reference value: 1 to 4 ml/min). The format is functional, Canis lupus familiaris. In outline: (§1)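 Compounds were given iv to dogs as Na salts in H2O. […] The baseline is the mean of two 15-min periods before dosing. The response is the mean of two consecutive 15-min periods of maximal Na+ excretion, usually 15–45 min post-dose. Na+, K+ and Cl- are in μequiv/min and urine volume in ml/min, reported as control/drug.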

Assay [3] deals with Canis familiaris. In words: Diuretic activity in mongrel dog assessed as potassium level in excreted urine at 1 mg/kg, iv measured between 15 to 45 mins after dosage (reference value: 6 to 47 uequiv/min). The format is functional, Canis lupus familiaris. A digest of the protocol: as §1
In assay [4] the test system is Canis familiaris. Put plainly: Diuretic activity in mongrel dog assessed as chloride level in excreted urine at 1 mg/kg, iv measured between 15 to 45 mins after dosage (reference value: 1 to 70 uequiv/min). Format: functional, Canis lupus familiaris. In outline:
(§2)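 Compounds were given iv to dogs as Na salts in H2O. The baseline is the mean of two 15-min periods before dosing. The response is the mean of two consecutive 15-min periods of maximal Na+ excretion, usually 15–45 min post-dose. Na+, K+ and Cl- are in μequiv/min and urine volume in ml/min, reported as control/drug.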

Assay [5] relates to Canis familiaris. In words: Diuretic activity in mongrel dog assessed as volume of excreted urine at 0.4 mg/kg, po measured for 6 hrs (RVb = 180 ml).
In assay [6] the test system is Canis familiaris. Put plainly: Diuretic activity in mongrel dog assessed as chloride level in excreted urine at 0.4 mg/kg, po measured for 6 hrs (reference value: 2 mequivalents). The format is functional, Canis lupus familiaris.
For assay [7], the system named is Canis familiaris. Put plainly: Diuretic activity in mongrel dog assessed as sodium level in excreted urine at 1 mg/kg, iv measured […] after dosage (reference value: 3 to 95 uequiv/min). Format: functional, Canis lupus familiaris. A digest of the protocol: as §2
Assay [8] deals with Canis familiaris. Put plainly: Diuretic activity in mongrel dog assessed as potassium level in excreted urine at 0.4 mg/kg, po measured for 6 hrs (reference value: 1 mequivalents). The format is functional, Canis lupus familiaris.
The subject of assay [9] is Canis familiaris. Put plainly: Diuretic activity in mongrel dog assessed as sodium level in excreted urine at 10 mg/kg, iv measured […] after dosage (reference value: 5 to 66 uequiv/min). The format is functional, Canis lupus familiaris. A digest of the protocol:
as §1

In assay [10] the test system is Canis familiaris. In words: Diuretic activity in mongrel dog assessed as sodium level in excreted urine at 5 mg/kg, po measured for 6 hrs (reference value: 2 mequivalents). Format: functional, Canis lupus familiaris.
The test system of assay [11] is Canis familiaris. In words: Diuretic activity in mongrel dog assessed as potassium level in excreted urine at 10 mg/kg, iv measured between 15 to 45 mins after dosage (reference value: 7 to 63 uequiv/min). Format: functional, Canis lupus familiaris. In outline: as §1
The subject of assay [12] is Canis familiaris. In words: Diuretic activity in mongrel dog assessed as volume of excreted urine at 5 mg/kg, po measured for 6 hrs (RVb = 180 ml).
The test system of assay [13] is Canis familiaris. Put plainly: Diuretic activity in mongrel dog assessed as chloride level in excreted urine at 10 mg/kg, iv measured between 15 to 45 mins after dosage (reference value: 3 to 64 uequiv/min). Format: functional, Canis lupus familiaris. A digest of the protocol: as §2
The test system of assay [14] is Canis familiaris. Put plainly: Diuretic activity in mongrel dog assessed as chloride level in excreted urine at 5 mg/kg, po measured for 6 hrs (reference value: 2 mequivalents). Format: functional, Canis lupus familiaris.
For assay [15], the system named is Canis familiaris. Put plainly: Diuretic activity in mongrel dog assessed as potassium level in excreted urine at 5 mg/kg, po measured for 6 hrs (reference value: 1 mequivalents). Format: functional, Canis lupus familiaris.
Assay [16] relates to Canis familiaris. Put plainly: Diuretic activity in mongrel dog assessed as volume of excreted urine at 10 mg/kg, iv measured between 15 to 45 mins after dosage (reference value: 1 to 4 ml/min). The format is functional, Canis lupus familiaris. In outline: as §1
In assay [17] the test system is Canis familiaris. In words: Diuretic activity in mongrel dog assessed as chloride level in excreted urine at 2 mg/kg, po measured for 6 hrs (reference value: 2 mequivalents). Format: functional, Canis lupus familiaris.
The subject of assay [18] is Canis familiaris. Put plainly: Diuretic activity in mongrel dog assessed as volume of excreted urine at 2 mg/kg, po measured for 6 hrs (RVb = 180 ml).
Assay [19] deals with Canis familiaris. Put plainly: Diuretic activity in mongrel dog assessed as potassium level in excreted urine at 2 mg/kg, po measured for 6 hrs (reference value: 1 mequivalents). The format is functional, Canis lupus familiaris.
Assay [20] has as its system Canis familiaris. In words: Diuretic activity in mongrel dog assessed as sodium level in excreted urine at 2 mg/kg, po measured for 6 hrs (reference value: 2 mequivalents). Format: functional, Canis lupus familiaris.
The test system of assay [21] is Canis familiaris. In words: Diuretic activity in mongrel dog assessed as potassium level in excreted urine at 1 mg/kg, po measured for 6 hrs (reference value: 1 mequivalents). The format is functional, Canis lupus familiaris.
The test system of assay [22] is Canis familiaris. Put plainly: Diuretic activity in mongrel dog assessed as volume of excreted urine at 0.1 mg/kg, iv measured between 15 to 45 mins after dosage (reference value: 1 ml/min). The format is functional, Canis lupus familiaris. In outline: as §1
Assay [23] relates to Canis familiaris. Put plainly: Diuretic activity in mongrel dog assessed as chloride level in excreted urine at 0.1 mg/kg, iv measured between 15 to 45 mins after dosage (reference value: 14 uequiv/min). Format: functional, Canis lupus familiaris. A digest of the protocol:
as §1

The test system of assay [24] is Canis familiaris. In words: Diuretic activity in mongrel dog assessed as potassium level in excreted urine at 0.1 mg/kg, iv measured between 15 to 45 mins after dosage (reference value: 14 uequiv/min). Format: functional, Canis lupus familiaris. In outline: as §1
Assay [25] deals with Canis familiaris. In words: Diuretic activity in mongrel dog assessed as volume of excreted urine at 1 mg/kg, po measured for 6 hrs (RVb = 180 ml).
The test system of assay [26] is Canis familiaris. Put plainly: Diuretic activity in mongrel dog assessed as sodium level in excreted urine at 0.1 mg/kg, iv measured […] after dosage (reference value: 36 uequiv/min). The format is functional, Canis lupus familiaris. A digest of the protocol:
as §1

In assay [27] the test system is Canis familiaris. Put plainly: Diuretic activity in mongrel dog assessed as sodium level in excreted urine at 1 mg/kg, po measured for 6 hrs (reference value: 2 mequivalents). The format is functional, Canis lupus familiaris.
Assay [28] deals with Canis familiaris. Put plainly: Diuretic activity in mongrel dog assessed as potassium level in excreted urine at 3 mg/kg, po measured for 6 hrs (reference value: 1 mequivalents). Format: functional, Canis lupus familiaris.
Assay [29] concerns Canis familiaris. In words: Diuretic activity in mongrel dog assessed as chloride level in excreted urine at 3 mg/kg, po measured for 6 hrs (reference value: 2 mequivalents). Format: functional, Canis lupus familiaris.
The subject of assay [30] is Canis familiaris. Put plainly: Diuretic activity in mongrel dog assessed as sodium level in excreted urine at 3 mg/kg, po measured for 6 hrs (reference value: 2 mequivalents). The format is functional, Canis lupus familiaris.
The test system of assay [31] is Canis familiaris. Put plainly: Diuretic activity in mongrel dog assessed as chloride level in excreted urine at 1 mg/kg, po measured for 6 hrs (reference value: 2 mequivalents). Format: functional, Canis lupus familiaris.

As for `C/C(=C\c1ccc(OCC(=O)O)c(Cl)c1Cl)[N+](=O)[O-]`, the Activity in the assay with Canis familiaris [1] stood at 25 milliequivalent; with Canis familiaris [2], 11 mL/min; in the assay on Canis familiaris [3], 104 uEq/min; with Canis familiaris [4], 2163 uEq/min; in the assay on Canis familiaris [5] it was 628 mL; with Canis familiaris [6], 31 milliequivalent. Besides, the Activity came out at 2128 uEq/min with Canis familiaris [7] and 7 milliequivalent with Canis familiaris [8].

For `C/C(=C\c1ccc(OCC(=O)O)cc1)[N+](=O)[O-]`, the Activity turned out to be 2 mL/min in the assay with Canis familiaris [2]; 12 uEq/min with Canis familiaris [3]; 61 uEq/min in the assay with Canis familiaris [4]; 649 uEq/min in the assay on Canis familiaris [9]; 6 milliequivalent in the assay on Canis familiaris [10]; 70 uEq/min with Canis familiaris [11]. Also, the Activity with Canis familiaris [12] came to 378 mL; with Canis familiaris [13] it was 611 uEq/min; in the assay on Canis familiaris [7] it was 82 uEq/min; with Canis familiaris [14], 4 milliequivalent; in the assay with Canis familiaris [15], 2 milliequivalent; in the assay on Canis familiaris [16] it was 6 mL/min.

In the case of `C/C(=C\c1ccc(OCC(N)=O)c(Cl)c1Cl)[N+](=O)[O-]`, the Activity in the assay on Canis familiaris [17] was 39 milliequivalent; with Canis familiaris [18], 485 mL; in the assay on Canis familiaris [19], 8 milliequivalent; in the assay on Canis familiaris [20] it was 25 milliequivalent.

For the compound `CC(=O)C(=Cc1ccc(OCC(=O)O)c(Cl)c1Cl)C(C)=O`, the Activity in the assay with Canis familiaris [21] was 7 milliequivalent; in the assay on Canis familiaris [2], 11 mL/min; in the assay with Canis familiaris [3] it was 104 uEq/min; in the assay on Canis familiaris [5], 762 mL; in the assay on Canis familiaris [22], 9 mL/min; in the assay with Canis familiaris [23] it was 1100 uEq/min. For the same compound, the Activity was 187 uEq/min in the assay with Canis familiaris [24]; 492 mL in the assay with Canis familiaris [25]; 6 milliequivalent in the assay with Canis familiaris [8]; 984 uEq/min with Canis familiaris [26]; 30 milliequivalent with Canis familiaris [27].

For the compound `C=C(CC)C(=O)c1ccc(OCC(=O)O)c(Cl)c1Cl` [ETHACRYNIC ACID], the Activity in the assay on Canis familiaris [21] was 5 milliequivalent; in the assay on Canis familiaris [28] it was 7 milliequivalent; in the assay with Canis familiaris [2] it was 6 mL/min; in the assay on Canis familiaris [3], 52 uEq/min; in the assay on Canis familiaris [4], 244 uEq/min; with Canis familiaris [9], 2989 uEq/min. Further, the Activity in the assay with Canis familiaris [29] stood at 42 milliequivalent; in the assay on Canis familiaris [30], 37 milliequivalent; in the assay on Canis familiaris [31], 26 milliequivalent; in the assay on Canis familiaris [11], 194 uEq/min; in the assay on Canis familiaris [13] it was 3324 uEq/min; with Canis familiaris [7] it was 188 uEq/min. The Activity came to 21 milliequivalent in the assay with Canis familiaris [27] and 22 mL/min in the assay with Canis familiaris [16].
